Source: PubChem (The Scripps Research Institute Molecular Screening Center)
TAAR1 antag: antagonists of human TAAR1; hit rate 1.5% among 360,000; CHO RD-HGA16 TAAR1, Fluo-8 calcium fluorescence, antagonist; Q96RJ0; AID 624466; inhibition, % at 3 µM;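 active = inhibition above a per-plate cutoff, the mean inhibition of test compounds on that plate plus 3 SD, cut at about 49% in these data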
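System: CHO RD-HGA16 cells bearing hTAAR1. Reagent: EC80 β-phenethylamine stimulus. Schedule: seeding 17-24 h prior, 75-min 37 °C, 30-min RT dye loading. Signal: Fluo-8 intracellular calcium dye fluorescence, real-time kinetic reads. Read-out: % inhibition from peak post-agonist over basal fluorescence ratio. Benchmarks: vehicle wells and EC80 agonist wells. Replicates: n of 1.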
CHRM1 PAM: potentiates human M1 receptor response to acetylcholine. CHO-K1 hM1, Fluo-8 calcium fluorescence, ACh EC20; 0% = ACh EC20, 100% = maximal ACh. AID 588819. hit rate 0.088% among 360,000. P11229. activation, % at 3 µM; in the data active = activation above about 19%, passing the limit was not always enough
Target sequence (P11229 whole entry, looked up): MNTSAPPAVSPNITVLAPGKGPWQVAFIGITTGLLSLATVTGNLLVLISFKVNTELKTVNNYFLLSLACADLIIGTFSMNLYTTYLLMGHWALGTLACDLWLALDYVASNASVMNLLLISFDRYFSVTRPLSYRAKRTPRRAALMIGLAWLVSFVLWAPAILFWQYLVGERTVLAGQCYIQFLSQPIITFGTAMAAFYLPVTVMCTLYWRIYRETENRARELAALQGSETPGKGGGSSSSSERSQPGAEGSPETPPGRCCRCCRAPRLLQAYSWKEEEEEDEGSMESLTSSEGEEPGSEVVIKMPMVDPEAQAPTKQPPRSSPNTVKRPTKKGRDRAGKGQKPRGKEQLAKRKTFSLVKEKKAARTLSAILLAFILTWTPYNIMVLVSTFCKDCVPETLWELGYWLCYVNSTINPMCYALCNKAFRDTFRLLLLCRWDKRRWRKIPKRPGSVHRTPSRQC
CHRM1 antagonist: blocks human M1 muscarinic receptor. P11229. CHO-K1 hM1, Fluo-8 calcium fluorescence, ACh EC80 antagonist. inhibition, % at 3 µM. hit rate 1.3% among 360,000. AID 588852;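 active = percent inhibition above its own plate's cutoff, namely the mean of that plate's compound wells plus 3 SD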;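 also: peak over basal fluorescence ratio during 140 s after agonist addition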
TAAR1 ag: agonists of human TAAR1; activation, % at 3 µM; hit rate 0.99% among 360,000; Q96RJ0; CHO RD-HGA16 TAAR1, Fluo-8 calcium fluorescence; vehicle wells 0%, saturating PEA agonist 100%;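 active = activation above the mean activation of all test compounds in the run plus 3 SD, cut at about 38% in these data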
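Test system: RD-HGA16 (CHO) cells co-expressing Gα16 and hTAAR1; dosing: one-point dosing at 3 µM (nominal); timing: 17-24 h seeding, 75 min 37 °C dye, 30 min RT; signal: kinetic Fluo-8 calcium fluorescence; read-out basis: % activation relative to PEA EC100 response; controls: DMSO and PEA EC100; replicates: n 1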
CHRM1 agonist: agonists of human M1 muscarinic receptor; P11229; CHO-K1 hM1, Fluo-8 calcium fluorescence, agonist mode; 0% DMSO, 100% acetylcholine EC100; activation, % at 3 µM; hit rate 0.33% among 360,000;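 active = activation above the run's mean compound activation plus 3 SD, cut at about 16% in these data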;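 also: peak over basal fluorescence ratio within a 140 s kinetic read after compound addition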
TAAR1 nonsel count: nonselective antagonist in TAAR1 antagonist counter-screen | AID 651780 | shares compounds with TAAR1 antag | hit rate 77% among 2,400 | inhibition, % at 3 µM | counterscreen cell line, calcium fluorescence, antagonist mode; in the data active = inhibition above about 22%;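 also: CHO-Ga16 host cells stimulated with ATP at an EC80 level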
TAAR1 antag conf: human TAAR1 antagonism, confirmed | hit rate 40% among 2,400 | shares compounds with TAAR1 antag | inhibition, % at 3 µM | TAAR1-expressing cells, fluorescence antagonist read-out; in the data active = inhibition above about 49%;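 also: CHO-Ga16 host cells challenged with agonist PEA near its EC80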
Ga16 nonsel ag: nonselective Ga16 agonist in TAAR1 antagonist counter-screen; shares compounds with TAAR1 antag; Ga16-expressing cells, calcium fluorescence, agonist counterscreen; activation, % at 3 µM; hit rate 18% among 2,400; in the data active = activation above about 12%
TAAR1 ag count: counter-screen for human TAAR1 antagonists: TAAR1 agonists | shares compounds with TAAR1 antag | hTAAR1 cell line, fluorescence activation, agonist mode | activation, % at 3 µM | hit rate 2% among 2,400 | AID 651955; in the data active = activation above about 37%;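 also: CHO cells stably expressing TAAR1 with calcium dye readout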
A number is an active result; - = inactive; . = not tested or not shown. The list is not random: actives were taken first. Their share in the collection is about 3.4%.

SMILES	TAAR1 antag	CHRM1 PAM	CHRM1 antagonist	TAAR1 ag	CHRM1 agonist	TAAR1 nonsel count	TAAR1 antag conf	Ga16 nonsel ag	TAAR1 ag count
COc1cc(/C=C(\C#N)c2nc3ccccc3[nH]2)cc(Br)c1OCc1ccccc1	60	-	-	-	-	47	56	-	-
O=C(NCc1ccco1)c1cccc(-c2nnc(-c3ccccc3)o2)c1	62	-	-	-	-	22	-	-	-
CCCCS(=O)(=O)N1CCCc2nc(-c3ccc(OC)cc3)ccc21	49	.	.	-	.	32	-	-	-
COC(=O)C1(CC2CC(c3cccc(Br)c3)=NO2)CCN(C(=O)OC(C)(C)C)CC1 (stereo unspecified)	71.0	-	-	-	-	29.3	63.8	-	-
c1ccc2c(Nc3nc(N4CCOCC4)c4ccccc4n3)cccc2c1	-	-	-	-	-	.	.	.	.
O=C(COc1ccc(Cl)cc1)NCc1ccccc1	-	-	-	-	-	.	.	.	.
CN(C)c1ccc(O)c2c1CC1CC3[C@@H](N(C)C)C(=O)C(C(N)=O)=C(O)[C@]3(O)C(=O)C1=C2O (stereo partly specified)	-	-	-	-	-	.	.	.	.
COC(=O)C1=C(C)N(Cc2cccc(C(F)(F)F)c2)C(=NCc2ccc3c(c2)OCO3)NC1c1cccc(Cl)c1 (stereo unspecified)	-	.	.	-	.	.	.	.	.
CC(C)=CCC/C(C)=C/CN1C(=O)N(c2ccc(F)cc2)[C@H]2C[C@@H](c3ccccc3)[C@@H](C)[C@@H](C(=O)N3CCOCC3)C[C@H]21	64.6	.	.	-	.	35.1	59.5	-	-
COc1cc2c(cc1OC)CN(C(=O)Cc1c(F)cccc1Cl)CC2	-	-	-	-	-	.	.	.	.
C/C=C/c1cccc(-c2nc(C(=O)NC3Cc4ccccc4C3)cc3c2[C@@H](CCO)N(C(C)=O)C3)c1	-	.	.	-	.	.	.	.	.
Cc1ccc2nc(-c3cccc(Cl)c3)c(Cc3ccsc3)n2c1	-	.	.	-	.	.	.	.	.
COc1ccc(-c2cc(C(=O)N(C)Cc3cccc(OC)c3OC)c3ccccc3n2)cc1OC	62	-	-	-	-	28	-	-	-
Cc1ccc2cc(NC(=O)c3ccc(C(C)(C)C)cc3)ccc2n1	58.1	-	-	-	-	24.9	-	-	-
Cc1cc(C)c(C#N)c(N2CCN(CCOc3ccc(Cl)cc3)CC2)n1	56.8	-	-	-	-	34.4	-	-	-
COc1ccc(CCNC(=O)c2cc(-c3ccccc3)c(N3CCOCC3)s2)cc1OC	66.5	-	-	-	-	24.9	-	-	-
COc1ccc(NC(=O)C2(C)CCN2CC2CCCCC2)cc1OC (stereo unspecified)	-	-	-	-	-	.	.	.	.
Cc1cccc(C)c1NC(=O)C(CCc1ccccc1)N1CCN(CCN(C)C)CC1 (stereo unspecified)	-	.	.	-	.	.	.	.	.
CC1(C)N=C(SCC(=O)Nc2ccc(Cl)cc2)C(c2ccc(Cl)cc2)=N1	67.7	-	-	-	-	27.3	-	-	-
Cc1cc(C(=O)Nc2cccc(NC(=O)c3ccco3)c2)ccc1[N+](=O)[O-]	57.9	-	-	-	-	-	-	-	-
COc1ccc(N(CC(=O)NCCSC2CCCCC2)S(=O)(=O)c2ccccc2)c(OC)c1	-	-	-	-	-	.	.	.	.
O=C(CC1CCCC1)N[C@@H](Cc1cccnc1)C(=O)N1CCC[C@H]1C(=O)NC1CCCC1	-	.	.	-	.	.	.	.	.
Cc1ccc(C(C)C)c(OCCNC(=O)c2ccccc2O)c1	58	-	-	-	-	-	-	-	-
CC(=O)Nc1ccccc1OCCCN1CCC(C(O)(c2ccccc2)c2ccccc2)CC1	-	.	.	-	.	.	.	.	.
COc1ccc(C(=O)NC(=S)NNC(=O)Cc2cccs2)cc1	-	-	-	-	-	.	.	.	.
SMILES	TAAR1 antag	CHRM1 PAM	CHRM1 antagonist	TAAR1 ag	CHRM1 agonist	TAAR1 nonsel count	TAAR1 antag conf	Ga16 nonsel ag	TAAR1 ag count
O=C(COC(=O)c1cccc(N2C(=O)C3CC=CCC3C2=O)c1)c1ccccc1 (stereo unspecified)	55.1	-	-	-	-	-	-	-	-
CN1C(=O)CSc2ccc(NC(=O)Nc3ccccn3)cc21	70.2	-	-	-	-	-	48.9	-	-
OC1(c2ccc(F)cc2)CSC(=Nc2cccnc2)N1Cc1ccco1 (stereo unspecified)	-	-	-	-	-	.	.	.	.
CCC(=O)N1CCc2cc(S(=O)(=O)Nc3ccc4c(c3)OCCO4)ccc21	-	-	-	-	-	.	.	.	.
C[C@@H]1CN([C@@H](C)CO)C(=O)CCCn2cc(nn2)CO[C@H]1CN(C)C(=O)CCC(F)(F)F	-	.	.	-	.	.	.	.	.
CCc1cc2c(nc1CC)CCCN2S(=O)(=O)c1ccccc1C	-	.	.	-	.	.	.	.	.
Cn1cc([C@]2(O)C(=O)Nc3ccc(F)cc32)c2ccccc21	-	.	.	-	.	.	.	.	.
COc1cc(O)c(CC=C(C)C)c(O)c1C(=O)CCc1ccc(O)cc1	89.5	-	-	-	-	44.4	60.8	16.3	-
CC1(C)C[C@H](O)[C@]2(CO)CC[C@]3(C)C(=CCC4[C@@]5(C)CC[C@H](O)C(C)(C)C5CC[C@]43C)[C@@H]2C1 (stereo partly specified)	-	-	-	-	-	.	.	.	.
CN(C(=O)COC(=O)/C=C/c1ccc(S(=O)(=O)N2CCc3ccccc32)cc1)C1CCS(=O)(=O)C1 (stereo unspecified)	101.4	-	-	-	-	-	-	-	-
CN(C)c1cccc2c(S(=O)(=O)NCC3CCN(C(=O)C(=O)c4cc5ccccc5o4)CC3)cccc12	-	.	.	-	.	.	.	.	.
C=C(C)C(O)CC/C(C)=C/Cc1c(O)ccc(C(=O)/C=C/c2ccc(O)cc2)c1O (stereo unspecified)	69.6	-	-	-	-	28.5	-	-	-
COc1cccc(NC(=O)Nc2ccc(C(C)(C)C)cc2)c1	87	-	26	-	-	51	76	14	-
CCc1nn(C(C)C(=O)NCCN2CCN(c3cccc(C)c3C)CC2)c(=O)c2cc3occc3n12 (stereo unspecified)	-	-	-	-	-	.	.	.	.
COc1cccc(CC(=O)N2CCN(C(=O)C(=O)c3ccc(OC)c(OC)c3)CC2)c1	-	.	.	-	.	.	.	.	.
Cc1ccc(S(=O)(=O)N2C[C@H]3N(C(=O)OC(C)C)N(C(=O)OC(C)C)C[C@H](OC(=O)NCC4CCCCC4)[C@@]3(O)C2)cc1	.	-	-	.	-	.	.	.	.
O=C(Nc1ccccc1C(=O)Nc1ccccc1C(=O)NCc1ccco1)c1ccco1	68.8	-	-	-	-	24.7	48.6	-	-
O=C(Nc1ccccc1OC(=O)c1ccc(Cl)cc1)c1ccc(Cl)cc1	53.9	-	-	-	-	-	53.2	-	-
